Data set [1] in a line: Cytotoxicity against human HPLF cells after 48 hrs by MTT assay. The data set is classed as cell-based. An outline of the steps: (§1)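 Adherent cells seeded 5 × 10^3/well and grown 48 h, then medium replaced with fresh medium holding test compound (DMSO stock 20 mM; top well 100 μM, serial 2-fold dilutions, triplicate wells). After a further 48 h, cells were washed with PBS lacking Ca/Mg and given 0.2 mg/mL MTT for 4 h. Lysis was in DMSO and A540 was read. CC50 came from the dose–response curve.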
In general terms: Formazan colour is commonly taken as a measure of viable cells.

Data set [2] is described as follows: Cytotoxicity against human HGF cells after 48 hrs by MTT assay. Format: cell-based. The method, boiled down: as §1
The nature of data set [3]: Cytotoxicity against human HPC cells after 48 hrs by MTT assay. The data set is classed as cell-based. An outline of the steps: as §1
Another data set relates to HSC-3. The experiment in a line: Cytotoxicity against human HSC3 cells after 48 hrs by MTT assay. Format: functional. The note with it: HSC-3, 48 h. The method, boiled down:
as §1

A further data set deals with HSC-4. The experiment in a line: Cytotoxicity against human HSC4 cells after 48 hrs by MTT assay. Format: functional. The note with it: HSC-4, 48 h. The method, boiled down:
as §1

Another data set relates to HSC-2. The experiment in a line: Cytotoxicity against human HSC2 cells after 48 hrs by MTT assay. Format: functional. As to conditions: HSC-2, 48 h. The method, boiled down: as §1
For another data set, the system named is HL-60. The experiment in a line: Cytotoxicity against human HL60 cells after 48 hrs by trypan blue exclusion assay. The note with it: HL-60, 48 h.

Regarding `O=C1O[C@@H]2O[C@@H]3COC(=O)c4cc(O)c(O)c(O)c4-c4c(cc(O)c(O)c4O)C(=O)O[C@H]3[C@H](OC(=O)c3cc(O)c(O)c(O)c3)[C@H]2OC(=O)c2cc(O)c(O)c(O)c2Oc2cc(cc(O)c2O)C(=O)O[C@@H]2O[C@H](CO)[C@@H](O)[C@H](OC(=O)c3cc(O)c(O)c(O)c3)[C@H]2OC(=O)c2cc(O)c(O)c(O)c2Oc2c(O)cc1cc2O`, the CC50 at 48 h was above 100 µM in data set [1], above 100 µM in data set [2] and 80.3 µM in data set [3]. For the same compound, the CC50 in the data set on HSC-3 amounted to 20.8 µM; in the data set on HSC-4 it was 26.6 µM; in the data set with HSC-2 it was 20.2 µM; with HL-60 it was 62 µM.

With `O=C1O[C@@H]2O[C@@H]3COC(=O)c4cc(O)c(O)c(O)c4-c4c(cc(O)c(O)c4O)C(=O)O[C@H]3[C@H](OC(=O)c3cc(O)c(O)c(O)c3)[C@H]2OC(=O)c2cc(O)c(O)c(O)c2Oc2cc(cc(O)c2O)C(=O)O[C@@H]2O[C@@H]3COC(=O)c4cc(O)c(O)c(O)c4-c4c(cc(O)c(O)c4O)C(=O)O[C@H]3[C@H](OC(=O)c3cc(O)c(O)c(O)c3)[C@H]2OC(=O)c2cc(O)c(O)c(O)c2Oc2c(O)cc1cc2O`, the CC50 at 48 h in data set [1] is above 100 µM; in data set [2], 95 µM; in data set [3] it was 84.3 µM. Besides, the CC50 with HSC-3 is 24.3 µM; in the data set with HSC-4 it was 28.7 µM; in the data set with HSC-2, 19.9 µM; in the data set on HL-60, 54.2 µM.

Consider `O=C1O[C@@H]2O[C@@H]3COC(=O)c4cc(O)c(O)c(O)c4-c4c(cc(O)c(O)c4O)C(=O)O[C@H]3[C@H](OC(=O)c3cc(O)c(O)c(O)c3)[C@H]2OC(=O)c2cc(O)c(O)c(O)c2Oc2c(O)cc(cc2O)C(=O)O[C@@H]2O[C@H](CO)[C@@H](O)[C@H](OC(=O)c3cc(O)c(O)c(O)c3)[C@H]2OC(=O)c2cc(O)c(O)c(O)c2Oc2cc1cc(O)c2O`, for which the CC50 at 48 h in data set [1] is above 100 µM; in data set [2], above 100 µM; in data set [3], 81 µM. Moreover, the CC50 with HSC-3 amounted to 21.9 µM; in the data set on HSC-4, 24.5 µM; in the data set on HSC-2, 18.5 µM; in the data set on HL-60, 70.8 µM.

As for `O=C1O[C@@H]2O[C@@H]3COC(=O)c4cc(O)c(O)c(O)c4-c4c(cc(O)c(O)c4O)C(=O)O[C@H]3[C@H](OC(=O)c3cc(O)c(O)c(O)c3)[C@H]2OC(=O)c2cc(O)c(O)c(O)c2Oc2c(O)cc(cc2O)C(=O)O[C@@H]2O[C@@H]3COC(=O)c4cc(O)c(O)c(O)c4-c4c(cc(O)c(O)c4O)C(=O)O[C@H]3[C@H](OC(=O)c3cc(O)c(O)c(O)c3)[C@H]2OC(=O)c2cc(O)c(O)c(O)c2Oc2c(O)cc1cc2O`, the CC50 at 48 h in data set [1] is above 100 µM; in data set [2] it was 93.6 µM; in data set [3], 88.3 µM. Further, the CC50 with HSC-3 amounted to 47.8 µM; with HSC-4 it was 43 µM; with HSC-2 it was 23 µM; in the data set with HL-60, 55.9 µM.

Regarding `O=C1O[C@@H]2O[C@@H]3COC(=O)c4cc(O)c(O)c(O)c4-c4c(cc(O)c(O)c4O)C(=O)O[C@H]3[C@H](OC(=O)c3cc(O)c(O)c(O)c3)[C@H]2OC(=O)c2cc(O)c(O)c(O)c2Oc2cc(cc(O)c2O)C(=O)O[C@@H]2O[C@@H]3COC(=O)c4cc(O)c(O)c(O)c4-c4c(cc(O)c(O)c4O)C(=O)O[C@H]3[C@H](OC(=O)c3cc(O)c(O)c(O)c3)[C@H]2OC(=O)c2cc(O)c(O)c(O)c2Oc2cc(cc(O)c2O)C(=O)O[C@@H]2O[C@@H]3COC(=O)c4cc(O)c(O)c(O)c4-c4c(cc(O)c(O)c4O)C(=O)O[C@H]3[C@H](OC(=O)c3cc(O)c(O)c(O)c3)[C@H]2OC(=O)c2cc(O)c(O)c(O)c2Oc2c(O)cc1cc2O`, the CC50 at 48 h in data set [1] is above 100 µM; in data set [2] it was 96.6 µM; in data set [3], 90.7 µM. Further, the cytotoxic concentration (CC50) was 34.2 µM in the data set with HSC-3, 42.9 µM in the data set with HSC-4, 22.3 µM with HSC-2 and 30.5 µM with HL-60.

What is called CC50 is the concentration at which the toxic effect on the cells reaches its halfway point. Low readings indicate harm at low concentration, high ones better tolerance by the cells.

The values above are taken from ChEMBL document CHEMBL2375338, “Hydrolyzable tannins of tamaricaceous plants. V. Structures of monomeric-trimeric tannins and cytotoxicity of macrocyclic-type tannins isolated from Tamarix nilotica (1)” (J Nat Prod, 2013).
